Laboratory results reported in ChEMBL document CHEMBL1811790, “Oxadiazole derivatives containing 1,4-benzodioxan as potential immunosuppressive agents against RAW264.7 cells” (Bioorg Med Chem, 2011).
Active and inactive are the calls of the source. The rule behind the calls is not given here.

What was measured:
RAW264.7 [1] = assay: Inhibition of iNOS mRNA expression in mouse RAW264.7 cells by RT-PCR; type: functional, cell-based
[2] = target: T1, Nitric oxide synthase, inducible (Mus musculus, UniProt P29477); assay: Inhibition of iNOS in mouse RAW264.7 cells assessed as conversion of L-citrulline to L-arginine incubated for 30 mins by scintillation counting; type: cell-based; conditions: in the assay text read “conversion of L-arginine to L-citrulline” for “conversion of L-citrulline to L-arginine”
T1 sequence (P29477 whole entry): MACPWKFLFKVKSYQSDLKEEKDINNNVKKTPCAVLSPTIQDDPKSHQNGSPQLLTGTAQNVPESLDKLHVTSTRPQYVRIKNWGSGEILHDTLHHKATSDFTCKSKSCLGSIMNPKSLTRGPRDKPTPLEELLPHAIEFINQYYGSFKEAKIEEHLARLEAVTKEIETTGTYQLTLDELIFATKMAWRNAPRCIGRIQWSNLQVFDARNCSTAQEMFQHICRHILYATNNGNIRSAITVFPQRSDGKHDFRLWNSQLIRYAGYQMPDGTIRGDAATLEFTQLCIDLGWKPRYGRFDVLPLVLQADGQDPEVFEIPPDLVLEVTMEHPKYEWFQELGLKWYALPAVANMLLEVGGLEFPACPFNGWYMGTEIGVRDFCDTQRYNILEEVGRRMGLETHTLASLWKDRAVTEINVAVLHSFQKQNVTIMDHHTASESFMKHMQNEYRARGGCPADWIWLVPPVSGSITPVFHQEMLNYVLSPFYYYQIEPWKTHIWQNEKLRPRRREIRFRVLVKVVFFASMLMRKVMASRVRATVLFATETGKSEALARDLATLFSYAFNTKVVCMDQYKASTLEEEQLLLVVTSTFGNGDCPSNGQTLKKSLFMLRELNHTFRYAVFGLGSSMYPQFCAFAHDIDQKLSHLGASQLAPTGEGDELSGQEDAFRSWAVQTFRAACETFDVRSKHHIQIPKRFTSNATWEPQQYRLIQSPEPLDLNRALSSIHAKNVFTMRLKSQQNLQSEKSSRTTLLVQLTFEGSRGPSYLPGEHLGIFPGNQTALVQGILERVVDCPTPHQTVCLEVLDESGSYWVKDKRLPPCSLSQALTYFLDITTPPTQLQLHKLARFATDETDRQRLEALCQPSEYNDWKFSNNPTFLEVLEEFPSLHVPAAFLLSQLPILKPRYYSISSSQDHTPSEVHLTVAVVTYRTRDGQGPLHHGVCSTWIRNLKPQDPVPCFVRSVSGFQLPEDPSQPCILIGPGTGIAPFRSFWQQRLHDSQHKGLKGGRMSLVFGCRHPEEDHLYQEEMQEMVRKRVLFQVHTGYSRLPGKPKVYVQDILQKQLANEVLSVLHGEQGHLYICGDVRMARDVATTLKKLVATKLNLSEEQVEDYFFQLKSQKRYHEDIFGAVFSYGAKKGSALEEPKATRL
In short: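 Crude enzyme was the supernatant of collected RAW264.7 cells, adjusted to 50 mM Tris and 100 µM dithiothreitol final. Enzyme was incubated 30 min with NADPH, compound, L-[3H]-arginine (10 µCi/mL stock) and Tris pH 7.5. The reaction was stopped with 0.1 M buffer pH 5.0 containing 2 mM EDTA and 2 mM EGTA, then stirred 5 min with Dowex 50W-8X. L-[3H]-citrulline in the supernatant was read by scintillation counting.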

RAW264.7 [3] = assay: Immunosuppressive activity in mouse RAW264.7 cells assessed as inhibition of LPS-induced nitric oxide production incubated for 24 hrs by Griess method; type: functional
In short: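 Murine macrophage-like RAW264.7 cells were activated with LPS. Control wells (LPS only) and blank wells (cells only) each received 0.1% DMSO vehicle.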

RAW264.7 [4] = assay: Acute toxicity in mouse RAW264.7 cells assessed as OD540 absorbance incubated for 24 hrs by MTT assay; type: cell-based; conditions: raw264.7, 24 h
In short: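 RAW264.7 cells kept in DMEM with 5% FBS, 100 U/mL penicillin and streptomycin, at 37 °C in humidified 5% CO2. Compounds were added at the indicated concentrations for 24 h. MTT reagent (5 mg/mL stock) was then added for 4 h, supernatants were aspirated and formazan crystals were dissolved for reading. Control and blank wells received 0.1% DMSO.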

| IC50 [2] | SMILES | inhibition (RAW264.7 [1]) | inhibition (INH) (RAW264.7 [3]) | deltaA (RAW264.7 [4]) |
| --- | --- | --- | --- | --- |
| 0.12 µM | COc1cc(-c2nnc(-c3ccc4c(c3)OCCO4)o2)cc(OC)c1OC | inactive | 20.03% | 1.02 |
|  | c1ccc(OCc2nnc(-c3ccc4c(c3)OCCO4)o2)cc1 |  | 6.98% | 0.36 |
|  | O=[N+]([O-])c1ccccc1-c1nnc(-c2ccc3c(c2)OCCO3)o1 |  | 3.65% | 0.3 |
|  | Clc1ccc(Cc2nnc(-c3ccc4c(c3)OCCO4)o2)cc1 |  | 28.11% | 0.63 |
| 0.09 µM | C(=C\c1nnc(-c2ccc3c(c2)OCCO3)o1)/c1ccccc1 | inactive | 25.54% | 1.15 |
|  | Brc1ccc(Cc2nnc(-c3ccc4c(c3)OCCO4)o2)cc1 |  | -8.53% | 0.99 |
|  | c1ccc(Cc2nnc(-c3ccc4c(c3)OCCO4)o2)cc1 |  | -3.63% | 0.45 |
|  | Clc1ccccc1-c1nnc(-c2ccc3c(c2)OCCO3)o1 |  | -57.48% | 1.45 |
| 0.05 µM | c1cncc(-c2nnc(-c3ccc4c(c3)OCCO4)o2)c1 | Active | 37.66% | 1.31 |
|  | COc1cccc(Cc2nnc(-c3ccc4c(c3)OCCO4)o2)c1 |  | 21.66% | 0.76 |
| 2.35 µM | c1ccc(-c2nnc(-c3ccc4c(c3)OCCO4)o2)cc1 |  | 5.08% | 1.5 |
| 0.1 µM | Cc1ccccc1-c1nnc(-c2ccc3c(c2)OCCO3)o1 | inactive | 21.58% | 1.03 |
|  | O=[N+]([O-])c1cccc(-c2nnc(-c3ccc4c(c3)OCCO4)o2)c1 |  | -33.82% | 0.73 |
| 2.16 µM | Clc1ccc(OCc2nnc(-c3ccc4c(c3)OCCO4)o2)cc1 |  | 10.49% | 0.89 |
|  | O=[N+]([O-])c1ccc(-c2nnc(-c3ccc4c(c3)OCCO4)o2)cc1 |  | 1.34% | 0.57 |
|  | Clc1cccc(Cc2nnc(-c3ccc4c(c3)OCCO4)o2)c1 |  | 23.7% | 0.2 |
|  | c1ccc(CCc2nnc(-c3ccc4c(c3)OCCO4)o2)cc1 |  | 3.71% | 0.1 |
|  | Brc1cncc(-c2nnc(-c3ccc4c(c3)OCCO4)o2)c1 |  | -42.39% | 1.22 |
